Reference: the EternaBench riboswitch data

Tested on: MS2 coat protein
Assay: apparent Kd, MS2 coat protein; higher = weaker binding; RNA-MaP array; FMN 200 µM where present
Procedure, shortened: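 The apparent Kd comes from binding curves fitted cluster by cluster, filtered, and summarised as a median. Those curves followed SNAP-549-labelled MS2 coat protein from 0.7 or 1.5 nM, doubling to 3 µM, on Illumina sequencing-chip clusters where stalled E. coli RNA polymerase had transcribed the designs, without and then with constant ligand. The buffer was 100 mM Tris-HCl pH 7.5, 80 mM KCl, 4 mM MgCl2, BSA, DTT, yeast tRNA and Tween-20, and green signal was normalised to red-channel RNA signal and control-cluster median Fmax.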

[1] = designed as: ON switch for flavin mononucleotide, no ligand
[2] = ligand present: flavin mononucleotide, designed as: ON switch for flavin mononucleotide
[3] = designed as: OFF switch for flavin mononucleotide, no ligand
[4] = ligand present: flavin mononucleotide, designed as: OFF switch for flavin mononucleotide

Sequence | apparent Kd [1] | apparent Kd [2] | apparent Kd [3] | apparent Kd [4]
UGUUGUAUUACAGGAUAUCUAAUAUUUUUAUUUAGAGAAGGGUAUUCACAUGAGGAUCACCCAUGUAUAUACGAGGAAGUUGUG | 34.3 nM | 38.1 nM |  | 
UGUUGUAUUACAGGAUAUCUAGUUUUUUUAUUUAGAGAAGGGUAUUCACAUGAGGAUCACCCAUGUAUAUACGAGGAAGUUGUG | 46.6 nM | 56.1 nM |  | 
UGUUGUAUUACAGGAUAUCUAUUAGUUUGAUUUAGAGAAGGGUAUUCACAUGAGGAUCACCCAUGUAUAUACGAGGAAGUUGUG | 57.8 nM | 57.9 nM |  | 
UGUUGUAUUACAGGAUAUCUAUUAGUUUUAUAUAGAGAAGGGUAUUCACAUGAGGAUCACCCAUGUAUAUACGAGGAAGUUGUG | 43.4 nM | 45.5 nM |  | 
UGUUGUAUUACAGGAUAUCUAUUAGUUUUGUUUAGAGAAGGGUAUUCACAUGAGGAUCACCCAUGUAUAUACGAGGAAGUUGUG | 59 nM | 65.2 nM |  | 
UGUUGUAUUACAGGAUAUCUAUUAGUUUUUUUUAGAGAAGGGUAUUCACAUGAGGAUCACCCAUGUAUAUACGAGGAAGUUGUG | 50.2 nM | 51.7 nM |  | 
UGUUGUAUUACAGGAUAUCUAUUAUUGUUAUUUAGAGAAGGGUAUUCACAUGAGGAUCACCCAUGUAUAUACGAGGAAGUUGUG | 54.7 nM | 55.3 nM |  | 
UGUUGUAUUACAGGAUAUCUAUUGUUUUUGUUUAGAGAAGGGUAUUCACAUGAGGAUCACCCAUGUAUAUACGAGGAAGUUGUG | 62.8 nM | 72 nM |  | 
UGUUGUUGAUAGGAUAUACUUGUAGGAGUUGUAGUAGAAGGAUCUACAUGAGGAUCACCCAUGUAGGAGUGAGU |  |  | 17.5 nM | 17.2 nM
UGUUGUUUCAAGAAGGAUGUGUAUUUGUAUUCCAUAGGAUAUUGAGAAAUAGUUGCUCAAGUAUACAUGAGGAUCACCCAUGUU | 14.2 nM | 9.98 nM |  | 
UUAAAUCAUGUAGGAUAUGCAUGGCGAAGCUACGCAGAAGGACAUGAGGAUCACCCAUGUGCUAGCGUCUGGAUACAGAUGCAA |  |  | 48.5 nM | 258 nM
UUAAAUCAUGUAGGAUAUGCAUGGCGAAGCUACGCAGAAGGACAUGAGGAUCACCCAUGUUAAAGCUACCGUAUACGGUGGCAA |  |  | 131 nM | 174 nM
UUAAAUCAUGUAGGAUAUGCAUGGCGAAGCUACGCAGAAGGACAUGAGGAUCACCCAUGUUCGAGCUACCGAGUUCGGUGGCAA |  |  | 21.9 nM | 122 nM
UUAAAUCGAAACAUGAGGAUCACCCAUGUGUUGUAAUUAAUAUAGGAUAUGUGUAUACUUUUAUAACAGAAGGAUGAUAAUACU | 22.2 nM | 16.9 nM |  | 
UUAAUCAUGUAGAAGGACGGAUAUUAAGAGUACGUAGGAUAUACAGCAGACAUGAGGAUCACCCAUGUGAACAUGGUACAUAGG |  |  | 180 nM | 55 nM
UUAAUCUAUACAGGAUAUCCAUACGCUGCAUACGGAGAAGGGUAACAAUCAUGAGGACAUGAGGAUCACCCAUGUUGUGACCAU | 198 nM | 97.1 nM |  | 
UUAAUUAAUUAAUUAUACAUGAGGAUCACCCAUGUAAGUGAUCAGGAUAUCAGCUCGAAUAGAGCUGAGAAGGGAUACAUGAAU | 144 nM | 118 nM |  | 
UUAAUUAAUUAAUUAUACAUGAGGAUCACCCAUGUAAGUGAUCAGGAUAUCAGCUCGAAUAGAGCUGAGAAGGGAUCCAUGUAA | 117 nM | 83 nM |  | 
UUAAUUUGUCAAGGAUAUGUAAUAUAGAUUAGAAAACAUGAGGAUCACCCAUGUAUAUGGUGGGAACAGAAGGUGAAUGGUUUA |  |  | 189 nM | 160 nM
UUACAGCAAGGAUAUACGGGCUGUGCUUUUCAUUUCUUACAACAUGAGGAUCACCCAUGUAGAAGGUGCAACUU |  |  | 34.8 nM | 63.3 nM
UUACAUACAAAGGUACAUGAGGAUCACCCAUGUUUGUUGGGAAGAAGGGUAACAGUACUACAUAUAUAGGAUAUUUCACAAAUG | 106 nM | 73.4 nM |  | 
UUACCUCAUGAGAAGGACAUGAGGAUCACCCAUGUAGGAUAUCGUGGGACAGUGGAAUUGAAUCUUCGGAUUCAAUAACUCUAU | 327 nM | 26.1 nM |  | 
UUACUACAUGAGGAUCACCCAUGUCAGGAUAUUGUUUAUACCUUGGAAUACGUGUCAACAAGAAGGGACUAUAU |  |  | 22.9 nM | 23.4 nM
UUACUAUAACAGAAGGCUAAAUAAUAUAUAAAUGGAGGAUAUGUUACAUGAGGAUCACCCAUGUUUCACCCACAUGAGGAUCAC |  |  | 13.7 nM | 42 nM
UUACUAUUGGAGAAGGGUCGAUAAUAUAUAAUGGCAGGAUAUCCAACAUGAGGAUCACCCAUGUUUCACCCAUAUGAGGAUCAC |  |  | 54.2 nM | 24.1 nM
UUACUUUUACAGAAGGUUUAAUAAUAUAUAAGAGAAGGAUAUGUAACAUGAGGAUCACCCAUGUUUCACCCAUAUGAGGAUCAU |  |  | 8.12 nM | 7.78 nM
UUAGAAUUGCAAGGAUAUCUUAUUUAGAUAGUAAGAGAAGGUGCUUUAUAGUUACAUGAGGAUCACCCAUGUAUUUCUUUUUAU | 23.1 nM | 19.7 nM |  | 
UUAGAAUUGUUAGGAUAUUAAUUAUUGUAUAGUAUGAUCUACAUGAGGAUCACCCAUGUUAAAUAUAAGAAGGAACGUUAGAUU |  |  | 57.6 nM | 51.3 nM

Sequence | apparent Kd [1] | apparent Kd [2] | apparent Kd [3] | apparent Kd [4]
UUAGAAUUGUUAGGAUAUUAAUUAUUUUUUAGUAUGAUCUACAUGAGGAUCACCCAUGUUAAAUAUAAGAAGGAACGUUUUAUU |  |  | 51.8 nM | 52 nM
UUAGCAUACCGAGGAUAUUCAUAUAAUAAAUAAACAUGAGGAUCACCCAUGUGGCGAAAGCCUAGGGAGAAGGCGGAAUGCUAG | 171 nM | 27.2 nM |  | 
UUAGGCUUCUAGAAGGCGGUCCAGCUAGAGGACCGAGGAUAUAGGCACCUAACAUGAGGAUCACCCAUGUUAGUGAUUCCUCAA |  |  | 132 nM | 166 nM
UUAUACGUUGAGGAUAUGUCAGUUAGUAUAUUUACAGAAGGCGAUACAUGAGGAUCACCCAUGUUUAUGGGCAU |  |  | 213 nM | 149 nM
UUAUACGUUGAGGAUAUGUCAUUUAGUAUAGUUACAGAAGGCGAUACAUGAGGAUCACCCAUGUUUAUGGGCAU |  |  | 239 nM | 164 nM
UUAUAUAGAGUGAGGAUAUGCUGGUCCUUGGAUCAGCAGAAGGCACAUGAGGAUCACCCAUGUAAUAUAUUAUU |  |  | 22 nM | 38.2 nM
UUAUAUAGUGUGAGGAUAUGCUGGUCCUUGGAUCAGCAGAAGGCACAUGAGGAUCACCCAUGUAGUUAAUUAUA |  |  | 32 nM | 122 nM
UUAUGAGAGCAGGAUAUCUUAUUUUUUUUUUAAAGAGAAGGGCUCACAUGAGGAUCACCCAUGUGGUCCUAGAU |  |  | 42.8 nM | 75.6 nM
UUAUGUAUUGUAGGAUAUCAUAAGUUAUGUAUUAUAAUUGAAAUUUUGUUAUGAGAAGGACAUAUACAUGAGGAUCACCCAUGU |  |  | 16.6 nM | 14 nM
UUAUGUGUUGUAGGAUAUCAUUAGAUUUGUAAUUUAAUUGUAAUUUACAUAUGAGAAGGACAUUUACAUGAGGAUCACCCAUGU |  |  | 12.5 nM | 9.6 nM
UUAUGUUUACAAGGAUAUCAAUUAUUUAUACUUCCUACAUGAGGAUCACCCAUGUUUUUAUAUUUUGAGAAGGUGUAAUGUCGG | 38.5 nM | 35.4 nM |  | 
UUAUUAGCAGGAUAUAUCCGGGAUCACAUGAGGAUCACCCAUGUGACCGCUUGAGAUCCUAUAGAAGGGCUUUAUU |  |  | 30.6 nM | 56.3 nM
UUAUUAUAUAUAGGAUAUUGAUGUAAUUUAUUUCAAGAAGGAUAUACAUGAGGAUCACCCAUGUUGGAUAGGGUUAGUUUGUUU | 86.5 nM | 154 nM |  | 
UUAUUAUGUGUAGGAUAUGCAUAUUAUGAUUAUGCAGAAGGACAUGAGGAUCACCCAUGUAUAUUAUUAUUAUAUAUUAUAUAU |  |  | 13.3 nM | 21.1 nM
UUAUUAUGUGUAGGAUAUGCAUAUUCUUAUUAUGCAGAAGGACAUGAGGAUCACCCAUGUAUAUUAUUAUUAUAUAUUAUAUAU |  |  | 14.6 nM | 13.1 nM
UUAUUUUUACAGAAGGUUUAAUAAUAUGUAUGAGAAGGAUAUGUAACAUGAGGAUCACCCAUGUUUCAUCUAUAUGAGGAUCAU |  |  | 6.61 nM | 5.57 nM
UUAUUUUUACAGAAGGUUUAAUAAUAUGUAUGAGAAGGAUAUGUAACAUGAGGAUCACCCAUGUUUUAUCUAUAUGAGGAUCAU |  |  | 6.69 nM | 6.88 nM
UUCAAAUCGUAGAAGGGUGACAUGAGGAUCACCCAUGUGCAGCAGCCGUGAACGGCCAUGCUGCCACAGGAUAUACGAUGGAGU | 93.2 nM | 96.5 nM |  | 
UUCAAAUUCGUAGGAUAUGUAUAAAUUUUCUACAUGAGGAUCACCCAUGUUACCAUUUUAAAUUGACAGAAGGACGUAAUCUAA | 22.5 nM | 8.74 nM |  | 
UUCAGCUCGUGAGGAUAUACAUGUGCUGGAAACAGCAUUAAAUUUUUCACAUGAGGAUCACCCAUGUAGAAGGCACGAGCUGAG |  |  | 16.6 nM | 39.8 nM
UUCAUCAAUGAAGGAUAUCUAUGUCCAACAUGAGGAUCACCCAUGUUGAGGAUUACCUAUGUGUAGGAGAAGGUCAAUAUAACU | 6.53 nM | 5.93 nM |  | 
UUCCAACGAGGAUAUCGAUGGUGGAACAUGAGGAUCACCCAUGUAUGAGAUAUUGUAGUUCGAGAAGGCGUUCAGU |  |  | 36.9 nM | 32.2 nM
UUCCCAAGUGCAGGAUAUGCUUCACCGACCUCAGCAGAAGGGCACAUGAGGAUCACCCAUGUGGCAAAAGUACACAGCAAGCUG |  |  | 7.74 nM | 11 nM
UUCCGACAUGAGGAUCACCCAUGUAAGGAUAUGUAUCCUUCGGCCCGAACCAGAGGAAGCAGAAGGUACAGGGA |  |  | 31.3 nM | 20 nM
UUCCUCGAAGGAUAUUCGACUAGGUACAUGAGGAUCACCCAUGUCAUGAGCCCAAUAGGCGAAGAAGGUCGAGUGU |  |  | 23.5 nM | 34.6 nM
UUCCUGUCAGGAUAUGACUAGAUGCACGUUAGUGUGUUUACUUAGAAGGGACAUGAGGAUCACCCAUGUAGUCC |  |  | 36.2 nM | 33 nM
UUCGAGUUGCAAGGAUAUCUUAUUUAGAUUUUAAGAGAAGGUGCUUCACAGCUACAUGAGGAUCACCCAUGUCUUUCUUCUUAU | 29.7 nM | 23.7 nM |  | 
